Data reported in ChEMBL document CHEMBL5096187, “Efficient Synthesis and Bioevaluation of Novel Dual Tubulin/Histone Deacetylase 3 Inhibitors as Potential Anticancer Agents” (J Med Chem, 2021).
Activity calls are given as the source filed them. The calls are words filed in the database; no cut-off is given here.

What was measured:
A549 = experiment: Antiproliferative activity against human A549 cells assessed as inhibition of cell viability measured for 48 hrs by microplate reader based CCK-8 assay; type: functional; details: A549, 48 h
B16-F10 [1] = experiment: Antitumor activity against mouse B16-F10 cells allografted in C57BL/6 mouse assessed as tumor growth inhibition at 10 mg/kg, ip administered for 14 days; type: functional; details: B16-F10, 336 h, time 14 day, read-out: TGI
Outline: (§1)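 C57BL/6 mice were inoculated subcutaneously with 3×10⁵ B16-F10 cells in PBS and randomized (n = 8). Drugs in ethanol/polyoxyethylene castor oil/saline (1.25:1.25:7.5) or vehicle alone were given i.p. once daily for 14 days. Mice were sacrificed at day 14 and tumors weighed; TGI(%) = [1 − Wt/Wv] × 100 using mean tumor weights.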

B16-F10 [2] = experiment: Induction of apoptosis in mouse B16-F10 cells assessed as late apoptotic cells at 100 nM incubated for 48 hrs by Annexin V-FITC/PI analysis (reference value: 0.00 %); type: functional
[3] = Cardiotoxicity in C57BL/6 mouse ssessed as shortening of QTc level in presence of (2-phenylthiazol-4-yl)(3,4,5-trimethoxyphenyl)methanone by ECG analysis; type: toxicity
Outline: (§2)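 Mice aged 6–8 weeks dosed by intragastric gavage once daily for 14 days; ECG and heart rate recorded on a PowerLab system.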

[4] = Antiproliferative activity against human YCC3/7 cells assessed as inhibition of cell viability; type: functional, cell-based
[5] = Antiproliferative activity against human YCC-11 cells assessed as inhibition of cell viability; type: functional, cell-based
B16-F10 [6] = experiment: cells; details: Mus musculus, B16-F10, 48 h
B16-F10 [7] = experiment: Antiproliferative activity against mouse B16-F10 cells assessed as inhibition of cell viability measured for 48 hrs by microplate reader based MTT assay; type: functional; details: B16-F10, 48 h
Outline: (§3)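 Cells grown in RPMI-1640 with 10% FBS and seeded at 5000 cells/well. After overnight attachment, compound was added in medium with 0.1% DMSO for 48 h at 37 °C. Read-out was MTT for HCT-116, B16-F10 and A549, and CCK-8 for Jurkat (0.5 mg/mL, 4 h), with absorbance at 570 nm. IC50 from nonlinear regression; at least three independent experiments.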

[8] = In vivo inhibition of HDAC in tumor of mouse B16-F10 cells xenografted in C57BL/6 mouse assessed as increase in acetylated histone-H3 expression by […] immunohistochemistry method; type: functional; set-up: scale not given: the % may be the effect or the level left
Outline: (§4)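 Tumors from the 14-day i.p. B16-F10 study were formalin-fixed and paraffin-embedded. Sections were deparaffinized, treated with 3% H2O2, and antigen-retrieved at pH 9 and 80 °C overnight. Blocked with milk, incubated with anti-Ac-H3 at 4 °C overnight, then IgG secondary and hematoxylin counterstain. Ac-H3-positive ratio quantified from images.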

B16-F10 [9] = experiment: Induction of apoptosis in mouse B16-F10 cells assessed as necrotic cells at 100 nM incubated for 48 hrs by Annexin V-FITC/PI analysis (reference value: 0.012 %); type: functional
[10] = Toxicity in C57BL/6 mouse allografted with mouse B16-F10 cells assessed as morphological abnormalities in kidney at 5 mg/kg, ip administered for 14 days in presence of (2-phenylthiazol-4-yl)(3,4,5-trimethoxyphenyl)methanone by H and E staining based analysis; type: organism-based; details: in vivo, 336 h, time 14 day
Outline: (§5)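 C57BL/6 mice with subcutaneous B16-F10 allografts, n = 8 per group, given i.p. injections once daily for 14 days. Single agents at 10 mg/kg; combination at 5 + 5 mg/kg. Vehicle: ethanol/polyoxyethylene castor oil/saline 1.25:1.25:7.5. Liver and kidney fixed in 4% paraformaldehyde, paraffin-embedded, H&E stained and examined by microscopy.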

B16-F10 [11] = experiment: Induction of apoptosis in mouse B16-F10 cells assessed as early apoptotic cells at 100 nM incubated for 48 hrs by Annexin V-FITC/PI analysis (reference value: 1.68 %); type: functional
B16-F10 [12] = experiment: Upregulation of AC-H3 in mouse B16-F10 cells incubated for 12 hrs by Western blot analysis; type: functional, cell-based; details: dose 20-200 nM, DDE = dose-dependent effect
Outline: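 B16-F10 cells (5 × 10⁵/well) treated 12 h with DMSO or compound, lysed in RIPA buffer. 30 μg protein separated by SDS-PAGE and blotted onto PVDF. Blocked 5% BSA 2 h, primary antibody overnight at 4 °C, secondary 1.5 h. Ac-H3 probed, with histone H3 and GAPDH as loading controls; band density quantified; three independent experiments.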

[13] = Toxicity in C57BL/6 mouse allografted with mouse B16-F10 cells assessed as body weight loss at 10 mg/kg, ip administered for 14 days; details: in vivo, 336 h
B16-F10 [14] = experiment: Induction of apoptosis in mouse B16-F10 cells assessed as viable cells at 100 nM incubated for 48 hrs by Annexin V-FITC/PI analysis (reference value: 98.3 %); type: functional; details: read-out: Activity
B16-F10 [15] = experiment: Antitumor activity against mouse B16-F10 cells allografted in C57BL/6 mouse assessed as reduction in tumor weight at 10 mg/kg, ip administered for 14 days in presence of (2-phenylthiazol-4-yl)(3,4,5-trimethoxyphenyl)methanone; type: functional, organism-based; details: time 14.0 day; outline: as §1
[16] = Toxicity in C57BL/6 mouse allografted with mouse B16-F10 cells assessed as morphological abnormalities in kidney at 10 mg/kg, ip administered for 14 days by H and E staining based analysis; type: organism-based; details: in vivo, 336 h, time 14 day; outline: as §5
HCT-116 = experiment: Antiproliferative activity against human HCT-116 cells assessed as inhibition of cell viability measured for 48 hrs by microplate reader based MTT assay; type: functional; details: HCT-116, 48 h; outline: as §3
[17] = Cardiotoxicity in C57BL/6 mouse ssessed as shortening of QTc level by ECG analysis; type: toxicity; outline: as §2
B16-F10 [18] = experiment: Antitumor activity against mouse B16-F10 cells allografted in C57BL/6 mouse assessed as tumor growth inhibition at 10 mg/kg, ip administered for 14 days in presence of (2-phenylthiazol-4-yl)(3,4,5-trimethoxyphenyl)methanone; type: functional; details: B16-F10, 336 h, time 14 day, read-out: TGI; outline: as §1
B16-F10 [19] = experiment: Induction of cell cycle arrest in mouse B16-F10 cells assessed as accumulation of cells in G2/M phase at 100 nM measured after 48 hrs by PI/RNaseA staining based flow cytometry analysis (Rvb= 5.76%); type: functional
[20] = In vivo inhibition of HDAC in tumor of mouse B16-F10 cells xenografted in C57BL/6 mouse assessed as increase in acetylated histone-H3 expression in presence of (2-phenylthiazol-4-yl)(3,4,5-trimethoxyphenyl)methanone by […] immunohistochemistry method; type: functional; set-up: scale not given: the % may be the effect or the level left; outline: as §4
Jurkat = experiment: Antiproliferative activity against human Jurkat cells assessed as inhibition of cell viability measured for 48 hrs by microplate reader based CCK-8 assay; type: functional
[21] = Cardiotoxicity in C57BL/6 mouse ssessed as shortening of QTc level in presence of Entinostat by ECG analysis; type: toxicity; outline: as §2
Tubulin (Sus scrofa) = Tubulin (Sus scrofa) (UniProt P02554+P02550); experiment: Inhibition of pig brain tubulin polymerization at 10 uM measured after 20 mins by spectrometric method relative to control
Sequence of Tubulin (Sus scrofa) (P02550 whole entry, looked up): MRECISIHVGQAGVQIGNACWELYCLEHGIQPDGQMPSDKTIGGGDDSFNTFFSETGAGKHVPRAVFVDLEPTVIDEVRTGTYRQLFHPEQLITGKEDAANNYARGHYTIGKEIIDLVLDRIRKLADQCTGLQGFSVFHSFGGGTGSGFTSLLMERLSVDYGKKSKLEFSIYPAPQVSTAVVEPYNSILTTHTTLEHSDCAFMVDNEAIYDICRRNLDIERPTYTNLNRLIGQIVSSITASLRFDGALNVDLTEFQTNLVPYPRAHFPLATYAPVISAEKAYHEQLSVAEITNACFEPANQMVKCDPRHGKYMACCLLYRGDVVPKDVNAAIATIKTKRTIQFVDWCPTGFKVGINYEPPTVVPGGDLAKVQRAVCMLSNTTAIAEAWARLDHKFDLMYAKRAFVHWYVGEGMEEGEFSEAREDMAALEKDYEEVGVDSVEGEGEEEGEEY
Sequence of Tubulin (Sus scrofa) (P02554 whole entry, looked up): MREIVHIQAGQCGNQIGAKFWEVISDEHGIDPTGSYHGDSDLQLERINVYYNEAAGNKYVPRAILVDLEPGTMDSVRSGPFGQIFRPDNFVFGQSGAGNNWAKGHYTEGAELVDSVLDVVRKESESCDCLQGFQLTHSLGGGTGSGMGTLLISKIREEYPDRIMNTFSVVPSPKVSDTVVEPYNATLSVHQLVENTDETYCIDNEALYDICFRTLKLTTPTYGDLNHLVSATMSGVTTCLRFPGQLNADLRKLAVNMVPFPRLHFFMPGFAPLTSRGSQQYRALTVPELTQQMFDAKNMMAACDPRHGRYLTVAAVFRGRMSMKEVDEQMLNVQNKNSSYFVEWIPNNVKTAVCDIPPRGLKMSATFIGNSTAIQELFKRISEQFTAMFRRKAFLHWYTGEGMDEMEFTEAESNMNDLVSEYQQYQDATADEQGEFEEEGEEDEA
Outline: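 Pig brain tubulin was purified by three assembly/disassembly cycles and then phosphocellulose chromatography. Compound at 10 μM in PEM buffer with 1 mM GTP and 5% glycerol at 37 °C. Polymerization followed at 340 nm; inhibition taken at 20 min versus vehicle control.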

B16-F10 [22] = experiment: Antitumor activity against mouse B16-F10 cells allografted in C57BL/6 mouse assessed as reduction in tumor weight at 10 mg/kg, ip administered for 14 days in presence of Entinostat; type: functional, organism-based; details: time 14.0 day; outline: as §1
B16-F10 [23] = experiment: Inhibition of cell migration in mouse B16-F10 cells assessed as reduction in wound area ratio measured at 100 nM incubated for 24 hrs by wound healing assay; type: functional; set-up: scale not given: the % may be the effect or the level left
Outline: (§6)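 Confluent B16-F10 monolayers, seeded overnight, were scratched with a pipette tip and washed to remove debris. Cells were then treated, and phase-contrast images were taken at 0 and 24 h. Migration distance or wound area measured manually against DMSO control; n = 3.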

[24] = Toxicity in C57BL/6 mouse allografted with mouse B16-F10 cells assessed as morphological abnormalities in kidney at 5 mg/kg, ip administered for 14 days in presence of Entinostat by H and E staining based analysis; type: organism-based; details: in vivo, 336 h, time 14 day; outline: as §5
B16-F10 [25] = experiment: Inhibition of cell migration in mouse B16-F10 cells assessed as reduction in wound area measured at 100 nM incubated for 24 hrs by wound healing assay; type: functional; set-up: scale not given: the % may be the effect or the level left; outline: as §6
Tubulin = Tubulin (Sus scrofa, UniProt P02554+P02550); experiment: Inhibition of pig brain tubulin polymerization by spectrometric method
Outline: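 Phosphocellulose-purified pig brain tubulin mixed with graded compound concentrations in PEM buffer (100 mM PIPES, 1 mM MgCl2, 1 mM EGTA) plus 1 mM GTP and 5% glycerol. Absorbance at 340 nm and 37 °C; plateau absorbance used to calculate IC50.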

[26] = In vivo inhibition of HDAC in tumor of mouse B16-F10 cells xenografted in C57BL/6 mouse assessed as increase in acetylated histone-H3 expression in presence of Entinostat by […] immunohistochemistry method; type: functional; set-up: scale not given: the % may be the effect or the level left; outline: as §4
B16-F10 [27] = experiment: Antitumor activity against mouse B16-F10 cells allografted in C57BL/6 mouse assessed as tumor growth inhibition at 10 mg/kg, ip administered for 14 days in presence of Entinostat; type: functional; details: B16-F10, 336 h, time 14 day, read-out: TGI; outline: as §1
B16-F10 [28] = experiment: Antiproliferative activity against mouse B16-F10 cells assessed as inhibition of cell viability measured for 48 hrs in presence of Entinostat by microplate reader based MTT assay; type: functional; details: B16-F10, 48 h; outline: as §3

Row | SMILES | IC50 (A549) | inhibition in vivo at 10 mg/kg (B16-F10 [1]) | Activity (B16-F10 [2]) | IC50 [4] | IC50 [5] | IC50 (B16-F10 [7]) | Activity (B16-F10 [9]) | Activity (B16-F10 [11]) | Activity [13] | viability at 0.1 µM (B16-F10 [14]) | Activity [16] | IC50 (HCT-116) | Activity [17] | Activity (B16-F10 [19]) | IC50 (Jurkat) | also measured
1 | Nc1ccccc1NC(=O)c1ccc(CNC(=O)OCc2cccnc2)cc1 [ENTINOSTAT] | 1710 nM | 47% | 22.4% | 12900 nM | 5560 nM | 2260 nM | 1.37% | 16.3% | Non-Toxic | 59.9% | Non-Toxic | 1720 nM | Toxic | 42.17% | 690 nM | Activity [3]: Non-Toxic; IC50 (B16-F10 [6]): 1150 nM; Activity [8]: 27.9%; Activity [10]: Non-Toxic; Activity (B16-F10 [12]): Dde; Activity (B16-F10 [15]): Active; inhibition in vivo at 10 mg/kg (B16-F10 [18]): 53%; Activity [20]: 16.3%
2 | COc1cc(C(=O)c2csc(-c3ccccc3)n2)cc(OC)c1OC | 190 nM | 25% | 0.49% | 1940 nM | 1690 nM | 980 nM | 0.75% | 29.1% | Non-Toxic | 60.7% | Non-Toxic | 70 nM | Toxic | 76.58% | 30 nM | Activity [21]: Non-Toxic; inhibition (Tubulin (Sus scrofa)): 78%; Activity (B16-F10 [22]): Active; Activity (B16-F10 [23]): 16.24%; Activity [24]: Non-Toxic; Activity (B16-F10 [25]): 16.2%; IC50 (Tubulin): 7900 nM; Activity [26]: 16.3%; inhibition in vivo at 10 mg/kg (B16-F10 [27]): 53%; IC50 (B16-F10 [28]): 1150 nM
